# From ChEMBL document CHEMBL1122123 (1982)
# Experiments:
# Format in all cases: functional
# lizard = test: In vitro potency of compound to stimulate melanosome dispersion in lizard skin relative to alpha-MSH
# How it was run: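 Isolated Anolis carolinensis lizard skins were scored in vitro for melanosome dispersion (darkening) across the entire dose-response range. Relative potency is the ratio of the α-MSH concentration giving 50% response to the peptide concentration giving 50% response.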
# [1] = In vitro potency of compound to stimulate adenylate cyclase activity in melanoma cells relative to alpha-MSH
# How it was run: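 Particulate membranes from Cloudman S-91 mouse melanoma tumors grown in DBA/2J mice were used as a cell-free system, 56 μg of protein per assay. Adenylate cyclase activity was measured as conversion of [α-³²P]ATP to [³²P]cAMP, with cAMP isolated by the Salomon method. Full dose-response curves were run in triplicate. Potency is relative to α-MSH: concentration of α-MSH at 50% response divided by that of the peptide.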
# [2] = test system: Melanocyte-stimulating hormone receptor; test: In vitro potency of compound to stimulate melanosome dispersion in frog (Rana pipiens) skin relative to alpha-MSH
Compound,Potency (lizard),Potency [1],Potency [2]
CCCC[C@H](NC(C)=O)C(=O)N[C@@H](CCC(=O)O)C(=O)N[C@@H](Cc1c[nH]cn1)C(=O)N[C@@H](Cc1ccccc1)C(=O)N[C@@H](CCCN=C(N)N)C(=O)N[C@@H](Cc1c[nH]c2ccccc12)C(=O)NCC(N)=O,0.06,0.09,0.002
Ac-YEHFRWG-NH2,0.0006,0.001,0.0002
CSCC[C@H](NC(C)=O)C(=O)N[C@@H](CCC(=O)O)C(=O)N[C@@H](Cc1c[nH]cn1)C(=O)N[C@@H](Cc1ccccc1)C(=O)N[C@@H](CCCN=C(N)N)C(=O)N[C@@H](Cc1c[nH]c2ccccc12)C(=O)NCC(N)=O,0.004,–,0.0003
CCCC[C@H](NC(C)=O)C(=O)N[C@@H](CCC(=O)O)C(=O)N[C@@H](Cc1c[nH]cn1)C(=O)N[C@H](Cc1ccccc1)C(=O)N[C@@H](CCCN=C(N)N)C(=O)N[C@@H](Cc1c[nH]c2ccccc12)C(=O)NCC(N)=O,10,7.7,0.02
CSCC[C@H](N)C(=O)N[C@@H](CCC(=O)O)C(=O)N[C@@H](Cc1c[nH]cn1)C(=O)N[C@@H](Cc1ccccc1)C(=O)N[C@@H](CCCN=C(N)N)C(=O)N[C@@H](Cc1c[nH]c2ccccc12)C(=O)NCC(=O)O,4e-05,–,1e-05
